Laboratory results from ChEMBL document CHEMBL4138201, “Synthesis and biological evaluation of sulfur-containing shikonin oxime derivatives as potential antineoplastic agents” (Eur J Med Chem, 2018).
The source made the active and inactive calls. The rule behind the calls is not given here.

Legend:
HCT-15 [1] = assay: Induction of apoptosis in human HCT15 cells assessed as viable cells at 1 uM after 24 hrs by Annexin-V-FITC/propidium iodide staining based flow cytometry (reference value: 90.4%); format: functional; conditions: HCT-15, 24 h, read-out: Activity
[2] = Induction of NO release in phosphate buffer at pH 7.4 at 0.1 mM measured after 5 hrs in presence of N-acetylcysteine by Griess assay; format: functional
In short: (§1)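 Percentage of NO released in vitro measured by Griess assay against a standard curve. Incubation in 0.5 mM N-acetylcysteine, read hourly from 1 to 6 h.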

[3] = Induction of NO release in phosphate buffer at pH 7.4 at 0.1 mM measured after 2 hrs in presence of N-acetylcysteine by Griess assay; format: functional; in short: as §1
HCT-15 [4] = assay: Induction of apoptosis in human HCT15 cells assessed as viable cells at 2 uM after 24 hrs by Annexin-V-FITC/propidium iodide staining based flow cytometry (reference value: 90.4%); format: functional; conditions: HCT-15, 24 h, read-out: Activity
HCT-15 [5] = assay: Induction of apoptosis in human HCT15 cells assessed as late apoptotic cells at 2 uM after 24 hrs by Annexin-V-FITC/propidium iodide staining based flow cytometry (reference value: 6.59%); format: functional
HCT-15 [6] = assay: Cell cycle arrest in human HCT15 cells assessed assessed as accumulation at G1 phase at 0.5 uM after 24 hrs by propidium iodide staining-based flow cytometric method (reference value: 36.7%); format: functional
In short: (§2)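 HCT-15 cells seeded in 6-well plates, exposed to 0, 0.5 or 1.0 µM for 24 h, then harvested and stained with propidium iodide. DNA content read by flow cytometry and G1, S and G2/M fractions calculated. Comparison with untreated control by Student's t-test.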

HCT-15 [7] = assay: Induction of apoptosis in human HCT15 cells assessed as late apoptotic cells at 0.5 uM after 24 hrs by Annexin-V-FITC/propidium iodide staining based flow cytometry (reference value: 6.59%); format: functional
HCT-15 [8] = assay: Induction of apoptosis in human HCT15 cells assessed as increase in Bax protein expression up to 2 uM after 24 hrs by Western blot analysis; format: functional, cell-based
In short: (§3)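 Protein extracted from HCT-15 cells after 24 h at 0, 0.5, 1.0 or 2.0 µM. Bcl-2, Bax and cleaved caspase-3 and -9 immunoblotted, band ratios quantified by densitometry. Student's t-test used.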

MGC-803 = assay: Cytotoxicity against human MGC803 cells after 48 hrs by MTT assay; format: functional, cell-based; conditions: MGC-803, 48 h
In short: (§4)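 MTT colorimetric assay. Shikonin and 5-fluorouracil served as reference agents. IC₅₀ obtained by linear regression of each compound's concentration–response curve.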

HCT-15 [9] = assay: Induction of apoptosis in human HCT15 cells assessed as early apoptotic cells at 1 uM after 24 hrs by Annexin-V-FITC/propidium iodide staining based flow cytometry (reference value: 2.97%); format: functional
[10] = Induction of NO release in phosphate buffer at pH 7.4 at 0.1 mM measured after 1 hr in presence of N-acetylcysteine by Griess assay; format: functional; in short: as §1
HCT-15 [11] = assay: Induction of apoptosis in human HCT15 cells assessed as downregulation of Bcl2 expression at 2 uM after 24 hrs by Western blot analysis; format: functional, cell-based; in short: as §3
HCT-15 [12] = assay: Induction of apoptosis in human HCT15 cells assessed as increase in cleaved caspase-9 levels after 24 hrs by Western blot analysis; format: functional, cell-based; in short: as §3
HCT-15 [13] = assay: Cell cycle arrest in human HCT15 cells assessed assessed as accumulation at G2/M phase at 0.5 to 1.0 uM after 24 hrs by propidium iodide staining-based flow cytometric method; format: functional; conditions: in the assay text read “accumulation at G1 phase” for “accumulation at G2/M phase”; in short: as §2
HCT-15 [14] = assay: Induction of apoptosis in human HCT15 cells assessed as early apoptotic cells at 2 uM after 24 hrs by Annexin-V-FITC/propidium iodide staining based flow cytometry (reference value: 2.97%); format: functional
HCT-15 [15] = assay: Induction of apoptosis in human HCT15 cells assessed as necrotic cells at 1 uM after 24 hrs by Annexin-V-FITC/propidium iodide staining based flow cytometry (reference value: 0.005%); format: functional
HCT-15 [16] = assay: Induction of apoptosis in human HCT15 cells assessed as viable cells at 0.5 uM after 24 hrs by Annexin-V-FITC/propidium iodide staining based flow cytometry (reference value: 90.4%); format: functional; conditions: HCT-15, 24 h, read-out: Activity
HCT-15 [17] = assay: Cell cycle arrest in human HCT15 cells assessed assessed as accumulation at G1 phase at 1.0 uM after 24 hrs by propidium iodide staining-based flow cytometric method (reference value: 36.7%); format: functional; in short: as §2
HCT-15 [18] = assay: Induction of apoptosis in human HCT15 cells assessed as early apoptotic cells at 0.5 uM after 24 hrs by Annexin-V-FITC/propidium iodide staining based flow cytometry (reference value: 2.97%); format: functional
HCT-15 [19] = assay: Induction of apoptosis in human HCT15 cells assessed as late apoptotic cells at 1 uM after 24 hrs by Annexin-V-FITC/propidium iodide staining based flow cytometry (reference value: 6.59%); format: functional
HCT-15 [20] = assay: Induction of apoptosis in human HCT15 cells assessed as necrotic cells at 2 uM after 24 hrs by Annexin-V-FITC/propidium iodide staining based flow cytometry (reference value: 0.005%); format: functional
[21] = Cytotoxicity against human HSF cells after 48 hrs by MTT assay; format: cell-based; in short: as §4
[22] = Induction of NO release in phosphate buffer at pH 7.4 at 0.1 mM measured after 4 hrs in presence of N-acetylcysteine by Griess assay; format: functional; in short: as §1
HCT-15 [23] = assay: Cell cycle arrest in human HCT15 cells assessed assessed as accumulation at S phase at 0.5 to 1.0 uM after 24 hrs by propidium iodide staining-based flow cytometric method; format: functional; conditions: in the assay text read “accumulation at G1 phase” for “accumulation at S phase”; in short: as §2
[24] = Induction of NO release in phosphate buffer at pH 7.4 at 0.1 mM measured after 6 hrs in presence of N-acetylcysteine by Griess assay; format: functional; in short: as §1
[25] = Induction of NO release in phosphate buffer at pH 7.4 at 0.1 mM measured after 3 hrs in presence of N-acetylcysteine by Griess assay; format: functional; in short: as §1
HCT-15 [26] = assay: Induction of apoptosis in human HCT15 cells after 24 hrs by Annexin-V-FITC/propidium iodide staining based flow cytometry; format: functional, cell-based
HCT-15 [27] = assay: Induction of apoptosis in human HCT15 cells assessed as necrotic cells at 0.5 uM after 24 hrs by Annexin-V-FITC/propidium iodide staining based flow cytometry (reference value: 0.005%); format: functional
MCF7 = assay: Cytotoxicity against human MCF7 cells after 48 hrs by MTT assay; format: functional, cell-based; conditions: MCF7, 48 h; in short: as §4
HCT-15 [28] = assay: Induction of apoptosis in human HCT15 cells assessed as increase in cleaved caspase-3 levels after 24 hrs by Western blot analysis; format: functional, cell-based; in short: as §3
HCT-15 [29] = assay: Cytotoxicity against human HCT15 cells after 48 hrs by MTT assay; format: functional, cell-based; conditions: HCT-15, 48 h; in short: as §4
HCT-15 [30] = assay: Induction of apoptosis in human HCT15 cells assessed as chromatin condensation up to 1.0 uM after 24 hrs by Hoechst 33342 staining-based fluorescence microscopic method; format: functional, cell-based
In short: (§5)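 HCT-15 cells incubated 24 h at 0, 0.5 or 1.0 µM, then stained with Hoechst 33342. Nuclei examined by fluorescence for fragmentation, chromatin condensation and staining intensity.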

HCT-15 [31] = assay: Induction of apoptosis in human HCT15 cells assessed as nuclear fragmentation up to 1.0 uM after 24 hrs by Hoechst 33342 staining-based fluorescence microscopic method; format: functional, cell-based; in short: as §5
Bel-7402 = assay: Cytotoxicity against human Bel7402 cells after 48 hrs by MTT assay; format: functional, cell-based; conditions: Bel-7402, 48 h; in short: as §4

For `COc1cc(C(=O)SC(CC=C(C)C)c2cc(OC)c3c(c2OC)/C(=N/O)C=C/C3=N\O)cc(OC)c1OC` (centres undefined), the viability at 1 µM (HCT-15 [1]) was 58%, the Activity [2] was 0.084% and the Activity [3] was 0.063%. For the same molecule, the viability at 2 µM (HCT-15 [4]) was 22.4%, the Activity (HCT-15 [5]) was 57.3% and the Activity (HCT-15 [6]) was 44.1%. For the same molecule, the Activity (HCT-15 [7]) was 9.43%, the Activity (HCT-15 [8]) was “Active” and the IC50 (MGC-803) was 860 nM. For the same molecule, the Activity (HCT-15 [9]) was 18.3%, the Activity [10] was 0.049% and the Activity (HCT-15 [11]) was “Active”. For the same molecule, the Activity (HCT-15 [12]) was “Dose-dependent effect”, the Activity (HCT-15 [13]) was “Active” and the Activity (HCT-15 [14]) was 20.1%. It also gave an Activity (HCT-15 [15]) of 0.021%, a viability at 0.5 µM (HCT-15 [16]) of 86% and an Activity (HCT-15 [17]) of 49.9%. It also gave an Activity (HCT-15 [18]) of 4.56%, an Activity (HCT-15 [19]) of 23.7% and an Activity (HCT-15 [20]) of 0.088%. For the same molecule, the IC50 [21] was > 50000 nM, the Activity [22] was 0.091% and the Activity (HCT-15 [23]) was “Active”. The Activity [24] was 0.079%, the Activity [25] was 0.076% and the Activity (HCT-15 [26]) was “Dose-dependent effect”. The Activity (HCT-15 [27]) was 0.018%, the IC50 (MCF7) was 9230 nM and the Activity (HCT-15 [28]) was “Dose-dependent effect”. For the same molecule, the IC50 (HCT-15 [29]) was 270 nM, the Activity (HCT-15 [30]) was “Active” and the Activity (HCT-15 [31]) was “Active”. It also gave an IC50 (Bel-7402) of 450 nM.
